Test results published in ChEMBL document CHEMBL1145529, “Synthesis of novel quinolone and quinoline-2-carboxylic acid (4-morpholin-4-yl-phenyl)amides: a late-stage diversification approach to potent 5HT1B antagonists” (Bioorg Med Chem, 2007).

Legend:
[1] = biological target: T1, 5-hydroxytryptamine receptor 1B (Homo sapiens, UniProt P28222); test: Displacement of [3H]GR125743 from 5HT1B receptor transfected in CHO cells; type: cell-based
In short: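 Competition binding used a stably transfected CHO cell line expressing 5HT1B receptor. [3H]-GR125743 was the radioligand, and Ki values were derived from displacement.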

[2] = biological target: T1, 5-hydroxytryptamine receptor 1B; test: Antagonist activity at 5HT1B receptor expressed in CHO cells assessed as effect on 5-HT-induced stimulation of [35S]GTP-gamma-S binding at 10 uM; type: functional, cell-based

T1 sequence (P28222 whole entry): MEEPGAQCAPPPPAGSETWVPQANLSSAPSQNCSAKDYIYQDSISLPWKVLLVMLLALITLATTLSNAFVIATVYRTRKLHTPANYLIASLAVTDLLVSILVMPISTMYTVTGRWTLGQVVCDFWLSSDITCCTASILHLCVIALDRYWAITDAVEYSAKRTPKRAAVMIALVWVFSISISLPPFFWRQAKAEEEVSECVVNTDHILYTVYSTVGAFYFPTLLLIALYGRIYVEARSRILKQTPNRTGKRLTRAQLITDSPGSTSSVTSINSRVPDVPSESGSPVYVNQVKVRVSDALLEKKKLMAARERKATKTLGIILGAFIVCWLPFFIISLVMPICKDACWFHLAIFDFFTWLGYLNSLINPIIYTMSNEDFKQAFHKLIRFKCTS

Compound | Ki [1] | Intrinsic activity [2]
COc1cc(N2CC[C@H](N(C)C)C2)c2[nH]c(C(=O)Nc3ccc(N4CCOCC4)cc3)cc(=O)c2c1 | > 1000 nM | –
COc1cc(N(C)C2CCN(C)C2)c2[nH]c(C(=O)Nc3ccc(N4CCOCC4)cc3)cc(=O)c2c1 (stereo not given) | > 1000 nM | –
COc1cc(N(C)CCCN(C)C)c2[nH]c(C(=O)Nc3ccc(N4CCOCC4)cc3)cc(=O)c2c1 | 292 nM | –
CNc1cc(C(=O)Nc2ccc(N3CCOCC3)cc2)nc2c(N3CCN(C)CC3)cc(OC)cc12 | 1300 nM | –
COc1cc(N(C)CCN(C)C)c2[nH]c(C(=O)Nc3ccc(N4CCOCC4)cc3)cc(=O)c2c1 | 392 nM | –
CN1CCN(c2cc(F)cc3c(=O)cc(C(=O)Nc4ccc(N5CCOCC5)cc4)[nH]c23)CC1 | 9.3 nM | -34%
CCN1CCC(N(CC)c2cc(OC)cc3c(=O)cc(C(=O)Nc4ccc(N5CCOCC5)cc4)[nH]c23)C1 (stereo not given) | 170 nM | –
COc1cc(N2CCN(C)CC2)c2nc(C(=O)Nc3ccc(N4CCOCC4)cc3)cc(N(C)C)c2c1 | 51 nM | –
COc1cc(N2CCN(C)CC2)c2[nH]c(C(=O)Nc3ccc(N4CCOCC4)cc3)cc(=O)c2c1 | 3.5 nM | -34%
COc1cc(C(=O)Nc2ccc(N3CCOCC3)cc2)nc2c(N3CCN(C)CC3)cc(F)cc12 | 30 nM | –
COc1cc(N2CCCN(C)CC2)c2[nH]c(C(=O)Nc3ccc(N4CCOCC4)cc3)cc(=O)c2c1 | 0.9 nM | -34%
COc1cc(N2CC[C@@H](N(C)C)C2)c2[nH]c(C(=O)Nc3ccc(N4CCOCC4)cc3)cc(=O)c2c1 | 35 nM | –
